# According to ChEMBL document CHEMBL1144065, “Synthesis of furanonaphthoquinones with hydroxyamino side chains” (J Nat Prod, 1999):
# Assays:
# Saccharomyces cerevisiae [1] = test: Growth inhibition of Yeast expressing rad52.top1 mutant by yeast bioassay; type: functional
# Outline: (§1)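 Agar diffusion assay: 100 µL wells cut in an agar layer overlaid with the repair-deficient yeast strain (∆rad52, or ∆rad52∆top1). IC12 in µg/mL is the concentration giving a 12 mm inhibition zone around the well.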
# Saccharomyces cerevisiae [2] = test: Growth inhibition of Yeast expressing rad52 mutant by yeast bioassay; type: functional; outline: as §1
# [3] = Cytotoxicity against rat H4IIE cells by XTT assay; type: functional, cell-based
# Outline: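 H4IIE rat hepatoma cells in culture; growth read out with the XTT protocol. IC50 in µM is the concentration giving 50% growth inhibition. Active compounds were run in two separate assays, and both values are reported.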
# Vero = test: Cytotoxicity against african green monkey Vero cells; type: cell-based; conditions: Chlorocebus sabaeus
smiles,measurement,setting,value
CC(CO)(CO)NCc1cc2c(o1)C(=O)c1ccccc1C2=O,IC12,Saccharomyces cerevisiae [1],240 µg/mL
same,IC12,Saccharomyces cerevisiae [2],> 500 µg/mL
same,IC50,[3],2 µM
O=Cc1cc2c(o1)C(=O)c1ccccc1C2=O,IC12,Saccharomyces cerevisiae [1],44 µg/mL
same,IC12,Saccharomyces cerevisiae [2],160 µg/mL
same,IC50,[3],2 µM
O=C1c2ccccc2C(=O)c2oc(CNC(CO)(CO)CO)cc21,IC12,Saccharomyces cerevisiae [1],> 250 µg/mL
same,IC12,Saccharomyces cerevisiae [2],> 500 µg/mL
same,IC50,[3],> 20 µM
O=C1c2ccccc2C(=O)c2occc21,IC12,Saccharomyces cerevisiae [1],17 µg/mL
same,IC12,Saccharomyces cerevisiae [2],83 µg/mL
same,IC50,[3],5 µM
COc1ccc2cn(C(C)(CO)CO)c3c2c1C(=O)c1ccoc1-3,IC12,Saccharomyces cerevisiae [1],> 500 µg/mL
same,IC12,Saccharomyces cerevisiae [2],> 500 µg/mL
same,IC50,[3],> 20 µM
CCC(CO)(CO)NCc1cc2c(o1)C(=O)c1ccccc1C2=O,IC12,Saccharomyces cerevisiae [1],> 500 µg/mL
same,IC12,Saccharomyces cerevisiae [2],> 500 µg/mL
same,IC50,[3],5 µM
CC(C)(CO)NCc1cc2c(o1)C(=O)c1ccccc1C2=O,IC12,Saccharomyces cerevisiae [1],210 µg/mL
same,IC12,Saccharomyces cerevisiae [2],> 500 µg/mL
same,IC50,[3],4 µM
COc1cccc2c1C(=O)c1ccoc1C2=O,IC12,Saccharomyces cerevisiae [1],44 µg/mL
same,IC12,Saccharomyces cerevisiae [2],152 µg/mL
same,IC50,[3],7 µM
O=C1c2ccccc2C(=O)c2oc(CNCC(O)CO)cc21 (configuration not stated),IC12,Saccharomyces cerevisiae [1],220 µg/mL
same,IC12,Saccharomyces cerevisiae [2],> 500 µg/mL
same,IC50,[3],2 µM
CC(O)c1cc2c(o1)C(=O)c1ccccc1C2=O (configuration not stated),IC50,Vero,15.3 µM
same,IC12,Saccharomyces cerevisiae [2],14 µg/mL
COc1cc(OC)c2c(c1)C(=O)c1occc1C2=O,IC12,Saccharomyces cerevisiae [1],125 µg/mL
same,IC12,Saccharomyces cerevisiae [2],> 8000 µg/mL
same,IC50,[3],5 µM
